Reference: ChEMBL document CHEMBL3632461 (J Med Chem, 2015)
pEC50, pIC50: −log10 of the molar value.

Tests used:
[1] = molecular target: T1, Thyroid peroxidase (Homo sapiens) (UniProt P07202); test: Inhibition of TPO (unknown origin) using Amplex Red as substrate assessed as formation of resorufin by measuring ratio of Kinact to Ki measured every 20 secs by spectrophotometric analysis
T1 sequence (whole entry): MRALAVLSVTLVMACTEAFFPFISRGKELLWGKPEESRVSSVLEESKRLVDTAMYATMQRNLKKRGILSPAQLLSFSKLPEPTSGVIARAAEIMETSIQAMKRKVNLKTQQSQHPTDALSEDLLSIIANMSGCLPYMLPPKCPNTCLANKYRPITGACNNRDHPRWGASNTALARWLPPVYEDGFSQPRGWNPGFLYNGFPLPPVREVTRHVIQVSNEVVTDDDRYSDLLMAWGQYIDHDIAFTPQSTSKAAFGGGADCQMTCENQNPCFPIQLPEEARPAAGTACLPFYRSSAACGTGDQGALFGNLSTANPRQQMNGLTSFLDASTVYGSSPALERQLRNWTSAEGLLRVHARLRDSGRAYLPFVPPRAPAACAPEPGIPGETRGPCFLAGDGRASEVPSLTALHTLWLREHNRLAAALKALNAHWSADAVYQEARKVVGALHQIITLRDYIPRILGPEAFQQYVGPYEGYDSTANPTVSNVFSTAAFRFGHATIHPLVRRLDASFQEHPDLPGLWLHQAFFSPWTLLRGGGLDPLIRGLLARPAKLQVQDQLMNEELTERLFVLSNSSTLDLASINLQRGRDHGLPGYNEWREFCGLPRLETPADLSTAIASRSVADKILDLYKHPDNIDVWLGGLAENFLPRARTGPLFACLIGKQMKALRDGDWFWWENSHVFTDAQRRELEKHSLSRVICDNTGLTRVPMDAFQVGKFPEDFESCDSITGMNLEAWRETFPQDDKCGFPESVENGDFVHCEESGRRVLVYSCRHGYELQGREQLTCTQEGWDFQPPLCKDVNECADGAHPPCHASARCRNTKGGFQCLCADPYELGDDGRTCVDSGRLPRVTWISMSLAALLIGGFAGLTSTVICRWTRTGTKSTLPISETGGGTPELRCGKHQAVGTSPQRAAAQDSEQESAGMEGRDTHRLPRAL
How it was run: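 Amplex Red oxidation to resorufin in 50 mM sodium phosphate pH 7.4, 150 mM NaCl, 1 mM DTPA, 2 μM H2O2, 30 μM Amplex Red, 2% DMSO. Reaction started by adding TPO. Background rate measured with bovine catalase added and subtracted. Fluorescence (ex 530/em 580) read every 20 s at room temperature. kinact/KI taken from initial rates over the first 300 s. Geometric mean of at least two experiments.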

[2] = Lipophilicity, log D of the compound at pH 7.4 by shake-flask method; format: physicochemical; conditions: buffer
[3] = Plasma clearance in Wistar rat at 1 mg/kg, iv and 3 or 5 mg/kg, po; format: ADME, organism-based
How it was run: (§1)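 Male CD-1 mice (25−35 g), cannulated Wistar-Han rats (250 g), beagle dogs (12 kg) and cynomolgus monkeys (7 kg), fasted overnight and fed 1.0 or 2.0 h after dosing. iv 1 mg/kg in saline or 12% sulfobutyl ether β-cyclodextrin; po 3 or 5 mg/kg in 0.5% methylcellulose. Parameters calculated from plasma concentration−time data; mean ± SD for n = 3, individual values for n = 2.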

[4] = Tmax in Beagle dog at 3 or 5 mg/kg, po; format: ADME, organism-based, Canis lupus familiaris; conditions: in vivo
How it was run: (§2)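 Male animals (CD-1 mice 25−35 g, cannulated Wistar-Han rats 250 g, beagle dogs 12 kg, cynomolgus monkeys 7 kg), fasted overnight and fed 1.0 or 2.0 h after dosing, water ad libitum. Oral dose 3 or 5 mg/kg in 0.5% methylcellulose. Parameters calculated from plasma concentration−time data; mean ± SD for n = 3, individual values for n = 2.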

[5] = Oral bioavailability in Wistar rat at 3 or 5 mg/kg; format: ADME, organism-based; conditions: in vivo
How it was run: (§3)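 Male CD-1 mice, Wistar-Han rats, beagle dogs and cynomolgus monkeys, fasted overnight and fed after dosing. Given po at 3 or 5 mg/kg in 0.5% methylcellulose, with an iv reference dose of 1 mg/kg. Bioavailability derived from plasma concentration−time data; mean ± SD (n = 3) or individual values (n = 2).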

[6] = Oral bioavailability in Beagle dog at 3 or 5 mg/kg; format: ADME, organism-based, Canis lupus familiaris; conditions: in vivo; how it was run: as §3
[7] = Elimination half life in CD-1 mouse at 1 mg/kg, iv and 3 or 5 mg/kg, po; format: ADME, organism-based; conditions: in vivo; how it was run: as §1
[8] = Elimination half life in cynomolgus monkey at 1 mg/kg, iv and 3 or 5 mg/kg, po; format: ADME, organism-based, Macaca fascicularis; conditions: in vivo; how it was run: as §1
[9] = Tmax in CD-1 mouse at 3 or 5 mg/kg, po; format: ADME, organism-based; conditions: in vivo; how it was run: as §2
[10] = Tmax in cynomolgus monkey at 3 or 5 mg/kg, po; format: ADME, organism-based, Macaca fascicularis; conditions: in vivo; how it was run: as §2
[11] = Oral bioavailability in CD-1 mouse at 3 or 5 mg/kg; format: ADME, organism-based; conditions: in vivo; how it was run: as §3
Cytochrome P450 1A2 = molecular target: T2, Cytochrome P450 1A2 (Homo sapiens, UniProt P05177); test: Reversible inhibition of CYP1A2 phenacetin O-deethylase activity in human liver microsomes by LC-MS/MS analysis; format: ADME
T2 sequence (P05177 whole entry): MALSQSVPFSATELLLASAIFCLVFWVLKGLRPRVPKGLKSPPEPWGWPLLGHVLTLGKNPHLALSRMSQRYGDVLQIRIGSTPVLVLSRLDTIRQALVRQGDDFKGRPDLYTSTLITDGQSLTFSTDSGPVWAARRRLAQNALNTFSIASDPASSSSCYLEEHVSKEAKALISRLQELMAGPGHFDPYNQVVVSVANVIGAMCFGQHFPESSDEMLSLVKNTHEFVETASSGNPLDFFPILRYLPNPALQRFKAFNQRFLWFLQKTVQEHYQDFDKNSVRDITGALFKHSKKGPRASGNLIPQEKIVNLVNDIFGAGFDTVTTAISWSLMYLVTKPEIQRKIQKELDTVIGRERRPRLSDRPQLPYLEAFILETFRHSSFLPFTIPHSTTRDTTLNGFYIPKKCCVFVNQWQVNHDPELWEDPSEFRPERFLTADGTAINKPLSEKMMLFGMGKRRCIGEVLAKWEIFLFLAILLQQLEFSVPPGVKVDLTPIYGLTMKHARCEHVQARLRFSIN
How it was run: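 Reversible inhibition of the major CYP enzymes tested in human liver microsomes using established protocols.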

[12] = Drug excretion in Beagle dog urine at 1 mg/kg, iv; format: ADME, organism-based, Canis lupus familiaris; conditions: read-out: Drug excretion
How it was run: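 Male animals (beagle dogs 12 kg, Wistar-Han rats 250 g, cynomolgus monkeys 7 kg), fasted overnight and fed 1.0 or 2.0 h after dosing, water ad libitum. Dosed iv at 1 mg/kg in saline or 12% sulfobutyl ether β-cyclodextrin. Fraction of the iv dose excreted unchanged in urine.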

Cynomolgus monkey = test: In vivo inhibition of MPO in LPS-stimulated po dosed cynomolgous monkey administered 1 hr post LPS challenge measured after 2 hrs; format: functional, organism-based; conditions: Macaca fascicularis
How it was run: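 Randomized crossover design in cynomolgus monkeys given iv LPS, then oral vehicle or compound (5, 20, 80 mg/kg) 1 h later. Heparinized plasma collected 2 h after dosing. Total MPO captured on anti-MPO antibody plates, plasma exchanged for drug-free medium, and residual activity read by Amplex Red peroxidation. EC₅₀ from a mixed-effect sigmoid model of exposure versus activity.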

Compound: COc1ccc(-c2cc(=O)[nH]c(=S)n2CCN)c(OC)c1
- log(ratio) [1]: < 0.5
- logD [2]: -0.17
- clearance [3]: 70.3 mL/min/kg
- Tmax [4]: 1.3 h
- bioavailability [5]: 91%
- bioavailability [6]: 84%

Compound: COc1ccc(-c2cc(=O)[nH]c(=S)n2CCO)c(OC)c1
- log(ratio) [1]: < 0.5
- logD [2]: 1.1
- clearance [3]: 59.3 mL/min/kg
- Tmax [4]: 1.17 h
- bioavailability [5]: 8%
- bioavailability [6]: 16%

Compound: COc1ccc(Cl)cc1-c1cc(=O)[nH]c(=S)n1CC(N)=O [PF-06282999]
- logD [2]: 0.81
- clearance [3]: 41.8 mL/min/kg
- half-life [7]: 1.36 h
- half-life [8]: 3.28 h
- Tmax [4]: 0.7 h
- Tmax [9]: 1 h
- Tmax [10]: 1.5 h
- bioavailability [5]: 86%
- bioavailability [6]: 75%
- bioavailability [11]: 100%
- pIC50 (Cytochrome P450 1A2): < 4.00
- dose excreted [12]: 26%
- pEC50 (Cynomolgus monkey): 5.42

Compound: COc1ccc(OC)c(-c2cc(=O)[nH]c(=S)n2CC(N)=O)c1
- log(ratio) [1]: < 0.5
- logD [2]: 0.34
- clearance [3]: 37.6 mL/min/kg
- Tmax [4]: 0.63 h
- bioavailability [5]: 61%
- bioavailability [6]: 100%

Compound: COc1ccc(-c2cc(=O)[nH]c(=S)n2CC(N)=O)c(OC)c1
- log(ratio) [1]: < 0.5
- logD [2]: 0.59
- clearance [3]: 35.1 mL/min/kg
- Tmax [4]: 1.5 h
- bioavailability [5]: 76%
- bioavailability [6]: 31%
